# In the library only some 2.5% were active in any assay of this set; here they are far more common.
# TRPC6 activator: mouse TRPC6 channel activators, primary screen, cell-based, HEK293, membrane potential dye; 0.13% of 310,000 active; HEK293-TRPC6 membrane potential dye fluorescence; active compounds read high; B-score at 10 µM;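 active = B-score of the integrated fluorescence ratio above library mean plus 3 SD, and starting fluorescence ratio within library mean plus 5 SD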;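 note: higher score means more depolarization so channel activation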
# DSG3 Ab inh: inhibitors of pemphigus antibody binding to DSG3, primary screen, biochemical, bead-based, flow cytometry, scFv-GFP. Desmoglein-3 (Homo sapiens), P32926. DSG3-coupled beads, scFv-anti-DSG3-GFP binding; active compounds read low. binding (percent of control), % at 10 µM. 0.48% of 310,000 active;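 active = binding more than 3 SD below its plate's average and above zero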;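 note: hits lower antibody fragment binding to DSG3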
# TRPC4 inh: inhibitors of mouse TRPC4 channel, primary screen, Fluo4 calcium, HEK293 TRPC4beta/mu-opioid cells; Short transient receptor potential channel 4 (Mus musculus), Q9QUQ5; DAMGO-evoked Fluo4 calcium flux; active compounds read low; B-score at 10 µM; 0.39% of 300,000 active; AID 2247, 2010;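 active = B-score over 3 SD under the library average, no early fluorescence shift, positive overall ratio signal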
#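 Assay system: Stable TRPC4beta/mu-opioid receptor HEK293 cells | Reagent: DAMGO in two steps, submaximal then maximal | Compound dosing: Single concentration per test compound | Signal: Fluo4 Ca2+ flux fluorescence | Evaluation: Per-well B score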
# TRPC4 act: activators of mouse TRPC4 channel, primary screen, Fluo4 calcium, HEK293 TRPC4beta/mu-opioid cells; B-score at 10 µM; 0.49% of 310,000 active; Short transient receptor potential channel 4 (Mus musculus), Q9QUQ5; Fluo4 calcium fluorescence; active compounds read high;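 active = B-score above 5 SD of library B-scores, and initial fluorescence ratio not above library mean plus 5 SD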;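 note: positive B-score marks a calcium rise read as TRPC4 activation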
#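 Material: HEK293 stable line with TRPC4beta plus mu-opioid receptor; technique: Fluo4 calcium-sensitive dye fluorescence, kinetic, 1 Hz baseline; timing: Fluo4 dye loading 45 min at room temperature, 110 s recording; controls: assay buffer as low control, maximal DAMGO as high control; read-out: integrated baseline-normalised fluorescence ratio, converted to per-well B score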
# TRPC6 inh: mouse TRPC6 channel inhibitors, primary screen, cell-based, HEK293, membrane potential dye; Short transient receptor potential channel 6 (Mus musculus), Q61143; ACh-evoked depolarization; active compounds read low; B-score at 10 µM; 1.1% of 310,000 active; AID 2553, 2010;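 active = B-score under library mean minus 3 SD, initial fluorescence not abnormally high, positive integrated signal ratio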;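 note: B-score derived from integrated fluorescence ratio over the kinetic read; more negative B-score means stronger inhibition of depolarization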
# TRPC4 PAM: positive allosteric modulators of TRPC4, primary screen, cell-based, mouse TRPC4beta, HEK293 mu-opioid, Fluo-4 calcium | Short transient receptor potential channel 4 (Mus musculus), Q9QUQ5 | DAMGO EC20, Fluo-4 Ca2+ flux; active compounds read high | B-score at 10 µM | 0.42% of 310,000 active | AID 2227, 2009;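 active = B-score of calcium response area above 5 SD of library B-scores, with initial fluorescence ratio within 5 SD of library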;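 note: B-score of integrated fluorescence ratio over time as area under calcium response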
# Numbers without * were called inactive; i = inactive; nt = no result shown.
SMILES,TRPC6 activator,DSG3 Ab inh,TRPC4 inh,TRPC4 act,TRPC6 inh,TRPC4 PAM
Cc1cc2[nH]c3ccccc3c2c(C)n1,i,nt,-7*,i,i,i
NS(=O)(=O)c1ccc(N2N=C(c3ccccc3)CC2c2ccccc2)cc1 (configuration not stated),i,94,i,i,i,11*
Cc1cccc2cc(C(c3nnnn3Cc3ccccc3)N3CCN(c4ccccc4)CC3)c(=O)[nH]c12 (configuration not stated),i,96,i,i,i,i
CC1=C/C(=C\C=C(C#N)C#N)N(C)c2ccccc21,i,100,i,i,i,i
COC(=O)C1=C(COc2ccccc2)NC(=O)NC1c1ccc(Cl)cc1 (configuration not stated),i,nt,i,i,i,11*
O=C(NNC(=O)c1ccc(Br)o1)c1csc(N2CCOCC2)n1,nt,99,nt,nt,nt,nt
CCOc1cc(CNCc2cccs2)ccc1OCC(=O)NC(C)(C)C,i,106,-6*,i,i,i
O=C(CCC(=O)N(CC(=O)NC1CCCCC1)c1ccc(F)cc1)Nc1ccccn1,i,107,i,i,i,i
COCCn1c(SCC(=O)Nc2ccccc2OC)nc2c([nH]c3ccccc32)c1=O,i,94,-7*,i,i,i
COc1ccc(N2CC(C(=O)Nc3nnc(SCC(=O)Nc4ccc(NC(C)=O)cc4)s3)CC2=O)cc1 (configuration not stated),nt,85*,nt,nt,nt,nt
O=C(Nc1nc2cc3c(cc2s1)OCCO3)c1ccc(N2C(=O)CCC2=O)cc1,i,81*,i,i,i,i
Cc1cc(C)cc(N/C(N)=N/c2nc(C)cc(C)n2)c1,i,115,-6*,i,i,i
CCOC(=O)C1(CC2CCCCO2)CCN(Cc2nc3ccccc3[nH]2)CC1 (configuration not stated),i,102,i,115*,i,i
COc1ccccc1-c1nnc(SC(C)C(=O)O)n1-c1ccccc1 (configuration not stated),i,102,i,i,i,i
CC(=O)c1ccc(NC(=O)CNCC(c2ccccc2)N(C)C)cc1 (configuration not stated),i,118,i,i,i,i
CCCNc1nc2ccccc2n2c(C)nnc12,i,94,-6*,i,i,i
COc1ccc(CCNC(=O)CCS(=O)(=O)c2ccc3nc(C)sc3c2)cc1OC,i,105,i,i,i,i
O=C(Nc1ccccn1)C1CCN(c2ncnc3c2nc2n3CCCCC2)CC1,i,104,i,i,i,i
Cc1cccc(NC(=S)N(CCN(C)C)C(C)c2cccnc2)c1 (configuration not stated),i,112,i,i,i,i
Cc1cccc(NC(=S)NCC(c2cccnc2)N(C)C)c1C (configuration not stated),i,101,i,101*,i,i
CC(C)c1ccc(C2=NN(c3ccccc3)C(=O)CC2)cc1,i,94,i,i,i,11*
Cc1cc(C(=O)Cn2c(CO)nc3ccccc32)c(C)n1C,i,99,i,i,i,i
COCCn1c(SCC(=O)NCCc2ccccc2)nc2c([nH]c3ccccc32)c1=O,i,96,i,i,i,i
COc1ccc(C(CNC(=O)c2oc3ccc(Br)cc3c2C)N2CCCCC2)cc1 (configuration not stated),i,100,i,i,i,i
CC(C)C(=O)NC(C)C(c1cccs1)N1CCN(c2ccccc2)CC1 (configuration not stated),i,116,i,53*,i,i
